The subject of test [1] is MCF7. The test can be described thus: Antimitotic activity in human MCF7mp53 cells assessed as induction of mitotic arrest at 50 ug/mL after 20 hrs. In kind it is functional, cell-based. In a few lines:
(§1)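 MCF-7mp53 cells in 96-well plates, treated in triplicate with compound at 1-50 μg/mL for 20 h at 37 °C. Plates spun 50g, 2 min, to keep mitotic cells attached. Cells fixed/permeabilized (3.7% formaldehyde, 0.1% Triton X-100 in TBS), blocked with 1% BSA. Mitotic cells stained with TG-3 antibody plus fluorescent secondary, nuclei with Hoechst 33342. High-content imaging gave percentage of cells in mitosis.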

Test [2] deals with MCF7. The test can be described thus: Antimitotic activity in human MCF7mp53 cells assessed as induction of mitotic arrest after 20 hrs. As to conditions: MCF7, 20 h. It is filed as functional, cell-based. In a few lines: as §1
Test [3] relates to MCF7. The test is described as follows: Antimitotic activity in human MCF7mp53 cells assessed as cells arrested at mitotic stage at optimal concentration after 20 hrs. In kind it is functional. In a few lines: as §1

In brackets after ≈: the same amount, converted by molar mass. Activity calls are given as the source filed them. No cut-off for these calls is given here.

On to `CNc1nc2ccn(C)c(=O)c(C(O)c3cc(C)c(OC)c(C)c3)c-2n1` (stereo unspecified), for which, in the test on MCF7 [1], the result was inactive.
The same measure, in the same setting: then `COc1c(C)cc(Cc2c3nc(N)nc-3ccn(C)c2=O)cc1C`, with “inactive”.
Regarding `COc1c(C)cc(/C=C2/C(=O)N(C)C=Cc3nc(N(C)C(=O)C(F)(F)F)n(C)c32)cc1C`, the result in the test on MCF7 [1] was inactive.
The term IC50 denotes the concentration that inhibits the measured activity by half. Turning to `CNc1nc2ccn(C)c(=O)c(Cc3cc(C)c(OC)c(C)c3)c-2n1`, the IC50 with MCF7 [2] was found to be 3.5 µg/mL (≈ 10.3 µM). For the same compound, the Activity with MCF7 [3] came out at 67%.
For `COc1c(C)cc(Cc2c3nc(N(C)C)nc-3ccn(C)c2=O)cc1C` the same measures were 3 µg/mL (≈ 8.51 µM) and 82%.
Consider `CNc1nc2ccn(C)c(=O)c(Cc3cc(Br)c(OC)c(Br)c3)c-2n1` [CERATAMINE A], for which the IC50 in the test with MCF7 [2] was 5 µg/mL (≈ 10.7 µM). The Activity with MCF7 [3] came out at 54%.
Take `CNc1nc2ccn(C)c(=O)c(Cc3ccc(OC)cc3)c-2n1` [DESBROMOCERATAMINE A]: the half-inhibitory concentration (IC50) in the test on MCF7 [2] was > 50 µg/mL. Moreover, the Activity with MCF7 [3] turned out to be 23%.

The values are drawn from ChEMBL document CHEMBL1275365, “Synthetic analogues of the microtubule-stabilizing sponge alkaloid ceratamine A are more active than the natural product” (J Med Chem, 2010).
